Article PMC3319430 (Journal of Medicinal Chemistry, 2009)
One block for each compound: values may come before it.

Tests used:
[1] = cited from earlier work
[2] = cited from earlier work; remark: listed apart in the source
CFTR [3] = biological target: T1, CFTR (Homo sapiens, UniProt P13569); assay: Cell-attached single-channel patch-clamp recordings of CFTR; assay type: cell-based; conditions: 1 µM
[4] = biological target: CFTR chloride conductance (Homo sapiens, UniProt P13569); assay: Apical membrane chloride current; assay type: cell-based
[5] = test system: calcium-activated chloride channels; assay: UTP-induced chloride current in cystic fibrosis; assay type: cell-based, human; conditions: 10 or 20 µM
How it was run: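 Short-circuit current in cystic fibrosis human bronchial epithelial cells on inserts in Ussing chambers. Krebs-bicarbonate solution on both sides, gassed with 5% CO2 in air, 37 °C. ENaC was blocked with 10 µM amiloride. Calcium-activated chloride channels were stimulated with 100 µM UTP, and test compound was added.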

[6] = test system: renal cysts in E13.5 embryonic kidneys; assay: Embryonic kidney organ culture model of polycystic kidney disease; parameters: species or system mouse
How it was run: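 Metanephroi from E13.5 mouse embryos, on porous inserts in DMEM/Ham's F-12 with glutamine, HEPES, insulin, transferrin, selenium, prostaglandin E, T3 and antibiotics, 37 °C humidified CO2. Medium with 100 µM 8-Br-cAMP ± test compound replaced every 12 h. For preformed cysts, compound was added at day 3 of 8-Br-cAMP. Transmitted-light images were taken, and % cyst area = total cyst area/total kidney area; 6–8 kidneys.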

human wild-type CFTR = human wild-type CFTR (Homo sapiens, UniProt P13569); assay: Whole-cell patch-clamp in CFTR-expressing FRT cells; assay type: cell-based; conditions: 500 nM; ±100 mV
CFTR [7] = biological target: T1, CFTR; assay: Fluorescence platereader assay of CFTR-mediated iodide influx; assay type: cell-based; conditions: result in words
How it was run: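 FRT cells co-expressing human wild-type CFTR and YFP-H148Q halide sensor, assayed 48 h after plating at confluence. After PBS washes, cells were activated with 5 µM forskolin, 100 µM IBMX and 25 µM apigenin. Test compound was added 5 min later, 25 µM final, for 15 min. Fluorescence was read 2 s baseline, then 10 s after iodide-for-chloride PBS addition. Initial influx rate was fitted by nonlinear regression.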

T1 sequence (P13569 whole entry): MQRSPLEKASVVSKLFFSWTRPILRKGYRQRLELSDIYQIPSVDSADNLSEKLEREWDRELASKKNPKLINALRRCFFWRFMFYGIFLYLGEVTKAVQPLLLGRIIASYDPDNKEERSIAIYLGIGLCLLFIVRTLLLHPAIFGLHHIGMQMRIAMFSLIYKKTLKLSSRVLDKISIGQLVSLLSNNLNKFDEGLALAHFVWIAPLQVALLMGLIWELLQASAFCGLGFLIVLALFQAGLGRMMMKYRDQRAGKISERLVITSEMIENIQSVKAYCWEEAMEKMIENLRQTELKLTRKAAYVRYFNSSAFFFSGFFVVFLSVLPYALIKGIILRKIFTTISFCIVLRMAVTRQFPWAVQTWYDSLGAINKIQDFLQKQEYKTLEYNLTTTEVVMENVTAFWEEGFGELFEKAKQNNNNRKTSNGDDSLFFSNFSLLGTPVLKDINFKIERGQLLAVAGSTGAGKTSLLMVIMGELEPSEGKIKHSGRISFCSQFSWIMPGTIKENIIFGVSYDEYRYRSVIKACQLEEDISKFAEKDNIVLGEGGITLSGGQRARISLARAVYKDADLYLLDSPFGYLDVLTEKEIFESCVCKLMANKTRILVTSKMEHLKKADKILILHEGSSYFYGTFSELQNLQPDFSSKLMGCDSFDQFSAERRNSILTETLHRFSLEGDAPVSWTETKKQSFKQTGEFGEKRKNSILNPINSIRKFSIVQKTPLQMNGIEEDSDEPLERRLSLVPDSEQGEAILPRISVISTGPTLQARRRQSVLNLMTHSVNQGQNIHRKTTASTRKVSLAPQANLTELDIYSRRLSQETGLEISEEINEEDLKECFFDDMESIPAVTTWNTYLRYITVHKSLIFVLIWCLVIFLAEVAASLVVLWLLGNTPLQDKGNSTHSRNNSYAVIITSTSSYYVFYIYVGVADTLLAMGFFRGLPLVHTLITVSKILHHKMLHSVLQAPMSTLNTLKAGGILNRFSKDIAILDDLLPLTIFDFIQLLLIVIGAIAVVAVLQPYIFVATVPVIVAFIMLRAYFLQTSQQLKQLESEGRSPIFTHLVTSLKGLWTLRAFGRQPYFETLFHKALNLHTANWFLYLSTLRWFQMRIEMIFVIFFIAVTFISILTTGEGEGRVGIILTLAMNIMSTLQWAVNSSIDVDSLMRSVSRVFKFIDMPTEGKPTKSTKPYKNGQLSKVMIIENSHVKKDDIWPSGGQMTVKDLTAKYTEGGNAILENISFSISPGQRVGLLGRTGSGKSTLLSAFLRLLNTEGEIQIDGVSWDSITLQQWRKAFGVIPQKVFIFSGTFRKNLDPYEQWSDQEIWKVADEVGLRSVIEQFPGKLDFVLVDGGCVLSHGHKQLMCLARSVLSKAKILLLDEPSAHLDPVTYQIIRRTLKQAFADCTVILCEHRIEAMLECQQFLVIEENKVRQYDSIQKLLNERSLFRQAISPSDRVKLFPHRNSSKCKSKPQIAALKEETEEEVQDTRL
Chain of CFTR chloride conductance (P13569 whole entry): as above
Chain of human wild-type CFTR (P13569 whole entry): as above

SMILES: O=C(O)c1ccc(/C=C2\SC(=S)N(c3cccc(C(F)(F)F)c3)C2=O)cc1 [CFTRinh-172]
Aqueous solubility [1]: low aqueous solubility
Toxicity [2]: low toxicity

Mean channel closed time (CFTR [3]): greatly increased
Mean channel open time (CFTR [3]): did not significantly change
Unitary conductance (CFTR [3]; +80 mV): did not change
Channel open probability (Po) (CFTR [3]; forskolin 10 µM and IBMX 100 µM, control 0.50 ± 0.04): 0.14 ± 0.03
Potency with apigenin or IBMX as agonists compared to CPT-cAMP ([4]; apigenin (100 µM) or IBMX (100 µM)): mildly reduced
Kidney growth ([6]; in culture medium): did not affect kidney growth
CFTR current-voltage relationship after addition (human wild-type CFTR): remained linear
SMILES: Cc1ccc(C2Nc3ccccc3-n3c(-c4ccccc4)c4c(=O)n(C)c(=O)n(C)c4c32)o1 (stereo not shown) [PPQ-102, 7,9-Dimethyl-11-phenyl-6-(5-methylfuran-2-yl)-5,6-dihydropyrimido[4′,5′-3,4]pyrrolo[1,2-a]quinoxaline-8,10-(7H,9H)-dione]
Reversibility of inhibition ([4]; 30 min incubation with 2 µM followed by 10 min washout): complete restoration of CFTR chloride current
Inhibition of UTP-induced chloride currents [5]: little inhibition
Inhibition of cyst formation (percentage area occupied by cysts) ([6]; 0.5 µM, 100 µM 8-Br-cAMP, 4 days in culture): > 60%
Reversibility of cyst inhibition ([6]; 2.5 µM removed after 3 days, 8-Br-cAMP continued): reversible
Size of preformed cysts ([6]; 5 µM added at day 3 of 8-Br-cAMP, over 1 and 2 days): remarkable reduction in cyst size
Cysts at 2.5 and 5 µM ([6]; 2.5 and 5 µM, 100 µM 8-Br-cAMP, 4 days): near complete absence of cysts

CFTR inhibition activity (CFTR [7]): abolished CFTR inhibition activity
SMILES: Cc1ccc(C(=O)Nc2ccccc2-n2cc3c(c2-c2ccccc2)c(=O)n(C)c(=O)n3C)o1 [PPQ-102b, N-(2-(1,3-Dimethyl-2,4-dioxo-5-phenyl-3,4-dihydro-1H-pyrrolo[3,4-d]pyrimidin-6(2H)-yl)phenyl)-5-methylfuran-2-carboxamide]
